The text below walks through data of ChEMBL document CHEMBL1828615, “Synthesis of a series of 3,4-methanoarginines as side-chain conformationally restricted analogues of arginine” (Bioorg Med Chem, 2011).

Substrate in data set [1]: N=C(N)NC[C@H]1C[C@@H]1[C@H](N)C(=O)O
Put plainly: (§1) Activity of mouse iNOS by Michaelis-Menten equation analysis. An outline of the steps:
(§2)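 Murine iNOS kinetics used a hemoglobin capture assay at 30 °C, with no CaCl₂ or calmodulin. The mix held varied substrate concentrations, NADPH, 0.125 mg/mL ferrous hemoglobin-A₀ and H₄B in 100 mM HEPES (pH 7.5), and enzyme addition started it. Absorbance at 401 nm tracked NO-mediated hemoglobin oxidation. Km and kcat were obtained by nonlinear Michaelis–Menten regression of activity against substrate concentration.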

Substrate in data set [2]: N=C(N)NCCC[C@H](N)C(=O)O
The data set is described as §1. An outline of the steps:
as §2

Substrate in data set [3]: N=C(N)NC[C@H]1C[C@H]1[C@H](N)C(=O)O
Described as §1. The procedure, abridged: as §2

Substrate in data set [4]: N=C(N)NC[C@H]1C[C@@H]1[C@H](N)C(=O)O
In words: (§3) Ratio of Kcat to Km for mouse iNOS by Michaelis-Menten equation analysis. The procedure, abridged:
as §2

Substrate in data set [5]: N=C(N)NCCC[C@H](N)C(=O)O
The data set is described as §3. An outline of the steps:
as §2

Substrate in data set [6]: N=C(N)NC[C@H]1C[C@H]1[C@H](N)C(=O)O
Described as §3. The procedure, abridged:
as §2

Substrate in data set [7]: N=C(N)NC[C@H]1C[C@@H]1[C@H](N)C(=O)O
In words: (§4) Activity of bovine eNOS by Michaelis-Menten equation analysis. The note with it: Bos taurus. An outline of the steps:
(§5)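 Bovine eNOS run as a hemoglobin capture assay at 30 °C. The mix held varied substrate concentrations, 1.0 mM CaCl₂, 600 unit/mL calmodulin, NADPH, 0.125 mg/mL ferrous hemoglobin-A₀ and H₄B in 100 mM HEPES (pH 7.5). Enzyme addition started the reaction, and NO-driven hemoglobin oxidation was followed at 401 nm. Km and kcat came from a nonlinear Michaelis–Menten fit of activity versus substrate concentration.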

Substrate in data set [8]: N=C(N)NCCC[C@H](N)C(=O)O
The description is as §4. The note with it: Bos taurus. An outline of the steps:
as §5

Substrate in data set [9]: N=C(N)NC[C@H]1C[C@H]1[C@H](N)C(=O)O
The description is as §4. The note with it: Bos taurus. The procedure, abridged:
as §5

Substrate in data set [10]: N=C(N)NC[C@H]1C[C@@H]1[C@H](N)C(=O)O
Put plainly: (§6) Ratio of Kcat to Km for bovine eNOS by Michaelis-Menten equation analysis. The note with it: Bos taurus. The procedure, abridged: as §5

Substrate in data set [11]: N=C(N)NCCC[C@H](N)C(=O)O
Described as §6. The note with it: Bos taurus. The procedure, abridged: as §5

Substrate in data set [12]: N=C(N)NC[C@H]1C[C@H]1[C@H](N)C(=O)O
The description is as §6. The following applies: Bos taurus. The procedure, abridged: as §5

B1: Nitric oxide synthase, inducible (Mus musculus), P29477 (protein)
chain: MACPWKFLFKVKSYQSDLKEEKDINNNVKKTPCAVLSPTIQDDPKSHQNGSPQLLTGTAQNVPESLDKLHVTSTRPQYVRIKNWGSGEILHDTLHHKATSDFTCKSKSCLGSIMNPKSLTRGPRDKPTPLEELLPHAIEFINQYYGSFKEAKIEEHLARLEAVTKEIETTGTYQLTLDELIFATKMAWRNAPRCIGRIQWSNLQVFDARNCSTAQEMFQHICRHILYATNNGNIRSAITVFPQRSDGKHDFRLWNSQLIRYAGYQMPDGTIRGDAATLEFTQLCIDLGWKPRYGRFDVLPLVLQADGQDPEVFEIPPDLVLEVTMEHPKYEWFQELGLKWYALPAVANMLLEVGGLEFPACPFNGWYMGTEIGVRDFCDTQRYNILEEVGRRMGLETHTLASLWKDRAVTEINVAVLHSFQKQNVTIMDHHTASESFMKHMQNEYRARGGCPADWIWLVPPVSGSITPVFHQEMLNYVLSPFYYYQIEPWKTHIWQNEKLRPRRREIRFRVLVKVVFFASMLMRKVMASRVRATVLFATETGKSEALARDLATLFSYAFNTKVVCMDQYKASTLEEEQLLLVVTSTFGNGDCPSNGQTLKKSLFMLRELNHTFRYAVFGLGSSMYPQFCAFAHDIDQKLSHLGASQLAPTGEGDELSGQEDAFRSWAVQTFRAACETFDVRSKHHIQIPKRFTSNATWEPQQYRLIQSPEPLDLNRALSSIHAKNVFTMRLKSQQNLQSEKSSRTTLLVQLTFEGSRGPSYLPGEHLGIFPGNQTALVQGILERVVDCPTPHQTVCLEVLDESGSYWVKDKRLPPCSLSQALTYFLDITTPPTQLQLHKLARFATDETDRQRLEALCQPSEYNDWKFSNNPTFLEVLEEFPSLHVPAAFLLSQLPILKPRYYSISSSQDHTPSEVHLTVAVVTYRTRDGQGPLHHGVCSTWIRNLKPQDPVPCFVRSVSGFQLPEDPSQPCILIGPGTGIAPFRSFWQQRLHDSQHKGLKGGRMSLVFGCRHPEEDHLYQEEMQEMVRKRVLFQVHTGYSRLPGKPKVYVQDILQKQLANEVLSVLHGEQGHLYICGDVRMARDVATTLKKLVATKLNLSEEQVEDYFFQLKSQKRYHEDIFGAVFSYGAKKGSALEEPKATRL
In general, Km refers to the concentration of substrate that gives half-maximal velocity. The kcat/Km is the second-order rate constant that governs catalysis at low substrate concentration. B1: the figures for the Km in data set [1], in data set [2] and in data set [3] were 20 µM, 9.5 µM and 582 µM, respectively. Moreover, the catalytic efficiency (kcat/Km) in [4] was found to be 99000 M⁻¹ s⁻¹; in data set [5], 110000 M⁻¹ s⁻¹; in data set [6] it was 3000 M⁻¹ s⁻¹.

B2: Nitric oxide synthase 3 (Bos taurus), P29473 (protein)
chain: MGNLKSVGQEPGPPCGLGLGLGLGLCGKQGPASPAPEPSRAPAPATPHAPDHSPAPNSPTLTRPPEGPKFPRVKNWELGSITYDTLCAQSQQDGPCTPRCCLGSLVLPRKLQTRPSPGPPPAEQLLSQARDFINQYYSSIKRSGSQAHEERLQEVEAEVASTGTYHLRESELVFGAKQAWRNAPRCVGRIQWGKLQVFDARDCSSAQEMFTYICNHIKYATNRGNLRSAITVFPQRAPGRGDFRIWNSQLVRYAGYRQQDGSVRGDPANVEITELCIQHGWTPGNGRFDVLPLLLQAPDEAPELFVLPPELVLEVPLEHPTLEWFAALGLRWYALPAVSNMLLEIGGLEFSAAPFSGWYMSTEIGTRNLCDPHRYNILEDVAVCMDLDTRTTSSLWKDKAAVEINLAVLHSFQLAKVTIVDHHAATVSFMKHLDNEQKARGGCPADWAWIVPPISGSLTPVFHQEMVNYILSPAFRYQPDPWKGSATKGAGITRKKTFKEVANAVKISASLMGTLMAKRVKATILYASETGRAQSYAQQLGRLFRKAFDPRVLCMDEYDVVSLEHEALVLVVTSTFGNGDPPENGESFAAALMEMSGPYNSSPRPEQHKSYKIRFNSVSCSDPLVSSWRRKRKESSNTDSAGALGTLRFCVFGLGSRAYPHFCAFARAVDTRLEELGGERLLQLGQGDELCGQEEAFRGWAKAAFQASCETFCVGEEAKAAAQDIFSPKRSWKRQRYRLSTQAEGLQLLPGLIHVHRRKMFQATVLSVENLQSSKSTRATILVRLDTAGQEGLQYQPGDHIGICPPNRPGLVEALLSRVEDPPPPTESVAVEQLEKGSPGGPPPSWVRDPRLPPCTLRQALTFFLDITSPPSPRLLRLLSTLAEEPSEQQELETLSQDPRRYEEWKWFRCPTLLEVLEQFPSVALPAPLLLTQLPLLQPRYYSVSSAPNAHPGEVHLTVAVLAYRTQDGLGPLHYGVCSTWLSQLKTGDPVPCFIRGAPSFRLPPDPYVPCILVGPGTGIAPFRGFWQERLHDIESKGLQPAPMTLVFGCRCSQLDHLYRDEVQDAQERGVFGRVLTAFSREPDSPKTYVQDILRTELAAEVHRVLCLERGHMFVCGDVTMATSVLQTVQRILATEGDMELDEAGDVIGVLRDQQRYHEDIFGLTLRTQEVTSRIRTQSFSLQERHLRGAVPWAFDPPGPDTPGP
Consider B2, for which the values for the Km in data set [7], in data set [8] and in [9] were 3.6 µM, 1.1 µM and 163 µM, respectively. The kcat/Km in data set [10] came to 42000 M⁻¹ s⁻¹; in data set [11], 73000 M⁻¹ s⁻¹; in [12], 920 M⁻¹ s⁻¹.
